Among the data in ChEMBL document CHEMBL1149369, “Isolation, structure elucidation, total synthesis, and evaluation of new natural and synthetic ceramides on human SK-MEL-1 melanoma cells” (J Med Chem, 2006) are IC50 and Activity values, retold here.

Activity calls are given as the source filed them. The calls are words filed in the database; no cut-off is given here.

By IC50 is commonly meant the concentration that gives 50% inhibition.

Holding throughout (format): functional, cell-based
In assay [1] the test system is SK-MEL-1. Kind of assay: Antiproliferative activity against human SK-MEL-1 cells by MTT assay. In outline:
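SK-MEL-1 in RPMI 1640 + 10% heat-inactivated FBS, 37 °C, 5% CO2; resuspended in fresh medium 24 h before treatment. 1 × 10^4 exponentially growing cells exposed 72 h at 37 °C to graded concentrations (10 mM ethanol/dodecane 49:1 stocks; final solvent ≤0.5%, vehicle controls). MTT; OD 570 nm vs control; IC50 by curve fitting; two independent experiments, triplicate determinations.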
A general note: Formazan colour is commonly taken as a measure of viable cells.

Assay [2] relates to SK-MEL-1. The experiment in a line: Apoptotic activity in human SK-MEL-1 cells measured as induction of DNA fragmentation. In outline:
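SK-MEL-1 cells incubated 6 h or 12 h with 10-30 µM ceramides or untreated. 4 × 10^5 cells lysed in 50 mM Tris-HCl pH 8.0, 10 mM EDTA, 0.5% SDS, RNase A (37 °C, 1 h), then proteinase K (50 °C, 2 h). Phenol-chloroform-isoamyl alcohol extraction; 2% agarose gel in TAE at 40 V, 4 h; ethidium bromide staining, UV visualisation of ladders.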

Assay [3] has as its system SK-MEL-1. The experiment in a line: Apoptotic activity in human SK-MEL-1 cells measured as induction of poly ADP-ribose polymerase cleavage by Western blot analysis. In outline: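 SK-MEL-1 cells exposed 12 h to 10 µM or 30 µM ceramides; untreated controls. Cells pelleted, washed in ice-cold PBS, lysed; SDS-PAGE and immunoblot with anti-PARP antibody that also detects the 85 kDa cleavage fragment.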
In general terms: A western blot detects proteins with antibodies after separation by electrophoresis.

Assay [4] relates to SK-MEL-1. The experiment in a line: Apoptotic activity in human SK-MEL-1 cells measured as procaspase 8 cleavage by Western blot analysis. In outline:
(§1)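 Western blot for procaspase-8 and -9 in SK-MEL-1 cells cultured with 10 µM or 30 µM ceramides and harvested at 12 h.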

The test system of assay [5] is SK-MEL-1. The experiment in a line: Apoptotic activity in human SK-MEL-1 cells measured as procaspase 9 cleavage by Western blot analysis. In outline:
as §1

Regarding `CCCCCCCCCCCCCCCCCC[C@@H](OC(C)=O)[C@@H](OC(C)=O)[C@H](COC(C)=O)NC(=O)[C@H](OC(C)=O)[C@H](CCCCCCCCCCCCCCCCC)OC(C)=O`, the IC50 with SK-MEL-1 [1] was 7.1 µM. In addition, the Activity entry in the assay with SK-MEL-1 [2] was “Dose-dependent effect”. Besides, the result in the assay with SK-MEL-1 [3], with SK-MEL-1 [4] and in the assay on SK-MEL-1 [5] was Active.

In the case of `CCCCCCCCCCCCCCCCCC[C@@H](OC(C)=O)[C@@H](OC(C)=O)[C@H](COC(C)=O)NC(=O)[C@H](OC(C)=O)[C@@H](CCCCCCCCCCCCCCCCC)OC(C)=O`, the 50% inhibitory concentration (IC50) in the assay with SK-MEL-1 [1] was found to be 5.6 µM. Besides, the Activity entry with SK-MEL-1 [2] is “Dose-dependent effect”. The result in the assay with SK-MEL-1 [3], with SK-MEL-1 [4] and with SK-MEL-1 [5] was Active.

In the assay on SK-MEL-1 [1], `CCCCCCCCCCCCCCCCCC[C@@H](OC(C)=O)C(=O)N[C@@H](COC(C)=O)[C@H](OC(C)=O)[C@@H](CCCCCCCCCCCCCCCCCC)OC(C)=O` had an IC50 of 7.7 µM. Further, the Activity result with SK-MEL-1 [2] was “Dose-dependent effect”. Besides, the outcome with SK-MEL-1 [3], in the assay with SK-MEL-1 [4] and in the assay on SK-MEL-1 [5] was Active.

In the case of `CCCCCCCCCCCCCCCCCC[C@@H](OC(C)=O)[C@@H](OC(C)=O)[C@H](COC(C)=O)NC(=O)[C@@H](OC(C)=O)[C@H](CCCCCCCCCCCCCCCCC)OC(C)=O`, the IC50 with SK-MEL-1 [1] was 10.2 µM. Also, in the assay with SK-MEL-1 [2], the Activity entry is “Dose-dependent effect”. The outcome with SK-MEL-1 [3], with SK-MEL-1 [4] and in the assay on SK-MEL-1 [5] was Active.

`CCCCCCCCCCCCCCCCCC[C@@H](OC(C)=O)[C@@H](OC(C)=O)[C@H](COC(C)=O)NC(=O)[C@@H](OC(C)=O)[C@@H](CCCCCCCCCCCCCCCCC)OC(C)=O`: the IC50 with SK-MEL-1 [1] is 3.9 µM. The Activity result with SK-MEL-1 [2] is “Dose-dependent effect”. Besides, the result in the assay on SK-MEL-1 [3], with SK-MEL-1 [4] and with SK-MEL-1 [5] was Active.
